Source: PubChem
TRPC6 act: mouse TRPC6 channel activation; B-score at 10 µM; HEK293-TRPC6 membrane potential dye fluorescence; stronger effect = higher value; Q61143; 310,000 compounds, 0.13% hits;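 active means B-score of the integrated fluorescence ratio above library mean plus 3 SD, and starting fluorescence ratio within library mean plus 5 SD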;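 further: higher score means more depolarization so channel activation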
TRPC6 inh: blocks the mouse TRPC6 cation channel | AID 2553 | Q61143 | B-score at 10 µM | 310,000 compounds, 1.1% hits | HEK293-TRPC6, membrane potential dye, ACh-evoked depolarization; stronger effect = lower value;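 active means B-score under library mean minus 3 SD, initial fluorescence not abnormally high, positive integrated signal ratio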;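 further: B-score derived from integrated fluorescence ratio over the kinetic read; more negative B-score means stronger inhibition of depolarization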
TRPC4 potent: allosteric potentiators of mouse TRPC4 channel | Q9QUQ5 | HEK293 TRPC4beta/mu-opioid, DAMGO EC20, Fluo-4 Ca2+ flux; stronger effect = higher value | B-score at 10 µM | 310,000 compounds, 0.42% hits;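 active means B-score of calcium response area above 5 SD of library B-scores, with initial fluorescence ratio within 5 SD of library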;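 further: B-score of integrated fluorescence ratio over time as area under calcium response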
Target sequence (Q9QUQ5 whole entry, looked up): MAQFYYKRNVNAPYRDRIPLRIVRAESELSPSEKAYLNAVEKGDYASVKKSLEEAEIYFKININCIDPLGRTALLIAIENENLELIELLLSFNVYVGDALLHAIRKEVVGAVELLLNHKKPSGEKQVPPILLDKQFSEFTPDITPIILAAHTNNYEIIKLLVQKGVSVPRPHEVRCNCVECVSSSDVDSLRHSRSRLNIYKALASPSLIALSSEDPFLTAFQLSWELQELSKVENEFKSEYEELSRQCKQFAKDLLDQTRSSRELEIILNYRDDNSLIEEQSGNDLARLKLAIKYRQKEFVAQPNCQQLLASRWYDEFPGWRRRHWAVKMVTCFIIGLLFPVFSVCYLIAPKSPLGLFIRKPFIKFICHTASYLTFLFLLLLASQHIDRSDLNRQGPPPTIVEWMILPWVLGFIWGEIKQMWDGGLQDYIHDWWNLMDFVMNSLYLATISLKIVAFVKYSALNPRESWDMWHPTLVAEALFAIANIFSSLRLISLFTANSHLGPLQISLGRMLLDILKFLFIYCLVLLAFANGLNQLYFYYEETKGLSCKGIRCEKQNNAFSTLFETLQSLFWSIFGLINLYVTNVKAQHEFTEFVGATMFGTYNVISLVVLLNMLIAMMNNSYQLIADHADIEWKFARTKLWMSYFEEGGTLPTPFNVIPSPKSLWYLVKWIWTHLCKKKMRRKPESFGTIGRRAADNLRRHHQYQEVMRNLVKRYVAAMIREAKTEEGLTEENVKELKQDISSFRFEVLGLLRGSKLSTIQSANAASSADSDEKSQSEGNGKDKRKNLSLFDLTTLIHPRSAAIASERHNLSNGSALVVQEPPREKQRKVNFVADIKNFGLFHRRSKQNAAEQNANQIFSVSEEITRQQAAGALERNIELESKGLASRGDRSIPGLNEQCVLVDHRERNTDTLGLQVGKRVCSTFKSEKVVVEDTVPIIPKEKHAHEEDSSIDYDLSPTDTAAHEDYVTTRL
TRPC4 agonist: opens the mouse TRPC4 cation channel; HEK293 TRPC4beta/mu-opioid, Fluo4 calcium fluorescence; stronger effect = higher value; B-score at 10 µM; 310,000 compounds, 0.49% hits;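 active means B-score above 5 SD of library B-scores, and initial fluorescence ratio not above library mean plus 5 SD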;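 further: positive B-score marks a calcium rise read as TRPC4 activation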
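Assay system: HEK293 stable line with TRPC4beta plus mu-opioid receptor. Times: dye 45 min RT, read 110 s. Measured by: kinetic Fluo4 calcium fluorescence. Measure: B score of integrated ratio. Controls: assay buffer as low control, maximal DAMGO as high control.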
TRPC4 block: blocks the mouse TRPC4 cation channel. Q9QUQ5. AID 2247. B-score at 10 µM. HEK293 TRPC4beta/mu-opioid, DAMGO-evoked Fluo4 calcium flux; stronger effect = lower value. 300,000 compounds, 0.39% hits;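 active means B-score over 3 SD under the library average, no early fluorescence shift, positive overall ratio signal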
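Assay system: HEK293 cells with stable TRPC4beta plus mu-opioid receptor expression; Probe or stimulus: DAMGO in two steps, submaximal then maximal; Dosing: single-point compound dosing; Measured by: Fluo4 calcium-dye fluorescence, kinetic read; Read-out basis: B score from integrated Fluo4 fluorescence ratio.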
Numbers without * were called inactive. In the library only some 2.3% were active in any assay of this set; here they are far more common.

For NC(=NC1CCCCC1)c1ccc(Cl)cc1 the results were TRPC6 act inactive, TRPC6 inh inactive, TRPC4 potent inactive, TRPC4 agonist inactive and TRPC4 block -5*.
`Cc1cc(N2CCN(C)CC2)nc2ccc(NC(=O)CCC(=O)NCCCOC(C)C)cc12` gave TRPC6 act inactive, TRPC6 inh inactive, TRPC4 potent inactive, TRPC4 agonist inactive and TRPC4 block inactive.
`Cc1ccnc(NC(=O)COC(=O)C23CC4CC(CC(C4)C2)C3)n1` gave TRPC6 act inactive, TRPC6 inh inactive, TRPC4 potent 35*, TRPC4 agonist inactive and TRPC4 block inactive.
For Cc1ccc(C)c(Cn2nnc3c(=O)[nH]c(C4CCCN(C(=O)c5cccs5)C4)nc32)c1 (stereo not given) the results were TRPC6 act inactive, TRPC6 inh inactive, TRPC4 potent inactive, TRPC4 agonist inactive and TRPC4 block inactive.
CCN(c1ccccc1)S(=O)(=O)c1cc([N+](=O)[O-])ccc1N was read as TRPC6 act inactive, TRPC6 inh -5.6*, TRPC4 potent inactive, TRPC4 agonist inactive and TRPC4 block inactive.
For O=S(=O)(CCC1CCCCN1)c1ccccc1 (stereo not given) the results were TRPC6 act inactive, TRPC6 inh inactive, TRPC4 potent inactive, TRPC4 agonist inactive and TRPC4 block inactive.
For CCN1CCN(C(=O)CCn2c(=O)c3cccn3c3cccnc32)CC1 the results were TRPC6 act inactive, TRPC6 inh inactive, TRPC4 potent inactive, TRPC4 agonist inactive and TRPC4 block inactive.
O=[N+]([O-])c1ccc(N2CCN(CCOc3nonc3-c3ccccc3)CC2)c(Cl)c1 was read as TRPC6 act inactive, TRPC6 inh inactive, TRPC4 potent 17*, TRPC4 agonist inactive and TRPC4 block inactive.
For CC1CN(C(=S)Nc2ccc(SC(F)F)cc2)CC(C)O1 (stereo not given) the results were TRPC6 act inactive, TRPC6 inh -6.5*, TRPC4 potent inactive, TRPC4 agonist inactive and TRPC4 block inactive.
COc1ccc(-c2nn(-c3ccccc3C)cc2CNC(C)c2cn(C)nc2C)cc1F (stereo not given) was read as TRPC6 act inactive, TRPC6 inh inactive, TRPC4 potent inactive, TRPC4 agonist 118* and TRPC4 block inactive.
`Cc1cc(Nc2cccc(F)c2)n2c(n1)nc1ccccc12` gave TRPC6 act inactive, TRPC6 inh inactive, TRPC4 potent inactive, TRPC4 agonist inactive and TRPC4 block inactive.
CCCC[C@@H]1CNC(=O)C(=O)N1CCc1cccc2ccccc12 was read as TRPC6 act inactive, TRPC6 inh inactive, TRPC4 potent inactive, TRPC4 agonist inactive and TRPC4 block inactive.
`CC(OC(=O)CNC(=O)c1ccccc1F)C(=O)Nc1nc(-c2ccccc2)cs1` (stereo not given) gave TRPC6 act inactive, TRPC6 inh inactive, TRPC4 potent inactive, TRPC4 agonist inactive and TRPC4 block -6*.
Screening Cc1ccccc1N(CC(=O)N/N=C/c1ccc(Cl)cc1)C(=O)c1ccccc1 returned TRPC6 act inactive, TRPC6 inh inactive, TRPC4 potent inactive, TRPC4 agonist inactive and TRPC4 block inactive.
Screening NC(=O)c1c(NC(=O)c2ccc(S(=O)(=O)N3CCOCC3)cc2)sc2c1CCCCC2 returned TRPC6 act inactive, TRPC6 inh inactive, TRPC4 potent inactive, TRPC4 agonist inactive and TRPC4 block inactive.
N#CCCN(C(=O)Nc1ccc(Cl)cc1)c1ccccc1 was read as TRPC6 act inactive, TRPC6 inh inactive, TRPC4 potent inactive, TRPC4 agonist inactive and TRPC4 block inactive.
`Cc1cccc(C(=O)N2N=C(c3ccc(NS(C)(=O)=O)cc3)CC2c2cccs2)c1` (stereo not given) gave TRPC6 act inactive, TRPC6 inh inactive, TRPC4 potent inactive, TRPC4 agonist inactive and TRPC4 block inactive.
`Nc1c2c(nc3sc4c(c13)CCCCC4)CCCCC2` gave TRPC6 act inactive, TRPC6 inh inactive, TRPC4 potent inactive, TRPC4 agonist inactive and TRPC4 block -5*.
For COc1ccc(C(CNC(=O)c2ccc(S(=O)(=O)Nc3ccc(F)cc3)cc2)N(C)C)cc1 (stereo not given) the results were TRPC6 act inactive, TRPC6 inh inactive, TRPC4 potent inactive, TRPC4 agonist 66* and TRPC4 block inactive.
For CC(CN1CCCC(C(N)=O)C1)c1ccccc1 (stereo not given) the results were TRPC6 act inactive, TRPC6 inh inactive, TRPC4 potent inactive, TRPC4 agonist 131* and TRPC4 block inactive.
CN(C)c1cc(NC(=O)CNC(C)(C)CC(C)(C)C)c2ccccc2n1 was read as TRPC6 act inactive, TRPC6 inh inactive, TRPC4 potent inactive, TRPC4 agonist inactive and TRPC4 block inactive.
Cc1nnc(N)s1 was read as TRPC6 act inactive, TRPC6 inh inactive, TRPC4 potent inactive, TRPC4 agonist inactive and TRPC4 block inactive.
For Cc1cc(NC(=O)Cc2cc(F)cc(F)c2)no1 the results were TRPC6 act inactive, TRPC6 inh inactive, TRPC4 potent inactive, TRPC4 agonist inactive and TRPC4 block inactive.
Screening COc1cc(/C=C2\SC(=S)N(NC(=O)c3ccccc3OC)C2=O)ccc1O returned TRPC6 act inactive, TRPC6 inh inactive, TRPC4 potent inactive, TRPC4 agonist inactive and TRPC4 block inactive.
COc1ccccc1C(=O)NC(=O)COC(=O)CCS(=O)(=O)c1ccc(C)cc1 was read as TRPC6 act inactive, TRPC6 inh inactive, TRPC4 potent inactive, TRPC4 agonist inactive and TRPC4 block inactive.
For CCc1ccc2nc3n[nH]c(N)c3cc2c1 the results were TRPC6 act inactive, TRPC6 inh inactive, TRPC4 potent inactive, TRPC4 agonist 68* and TRPC4 block inactive.
Screening Cc1cccc(NC(=O)CS(=O)(=O)Cc2ccccc2)n1 returned TRPC6 act inactive, TRPC6 inh inactive, TRPC4 potent inactive, TRPC4 agonist 53* and TRPC4 block inactive.
`O=C(NCc1ccco1)c1sc(=S)n2c1[nH]c(=O)c1ccccc12` gave TRPC6 act inactive, TRPC6 inh inactive, TRPC4 potent inactive, TRPC4 agonist 114* and TRPC4 block inactive.
Screening O=C(Nc1nnc(-c2ccc3c(c2)CCCC3)o1)c1ccccc1 returned TRPC6 act inactive, TRPC6 inh inactive, TRPC4 potent inactive, TRPC4 agonist 66* and TRPC4 block inactive.
